Data published in ChEMBL document CHEMBL1127039, “Nonpeptide angiotensin II antagonists derived from 4H-1,2,4-triazoles and 3H-imidazo[1,2-b][1,2,4]triazoles” (J Med Chem, 1993).
pIC50: −log10 of the molar value. Active and inactive are the calls of the source. The rule behind the calls is not given here.

Experiments:
[1] = molecular target: T1, Type-1 angiotensin II receptor (Oryctolagus cuniculus, UniProt P34976); assay: Displacement of [125I]-Sar1-Ile8-A II at the rabbit aorta angiotensin II receptor, type 1; assay type: tissue-based
T1 sequence (P34976 whole entry): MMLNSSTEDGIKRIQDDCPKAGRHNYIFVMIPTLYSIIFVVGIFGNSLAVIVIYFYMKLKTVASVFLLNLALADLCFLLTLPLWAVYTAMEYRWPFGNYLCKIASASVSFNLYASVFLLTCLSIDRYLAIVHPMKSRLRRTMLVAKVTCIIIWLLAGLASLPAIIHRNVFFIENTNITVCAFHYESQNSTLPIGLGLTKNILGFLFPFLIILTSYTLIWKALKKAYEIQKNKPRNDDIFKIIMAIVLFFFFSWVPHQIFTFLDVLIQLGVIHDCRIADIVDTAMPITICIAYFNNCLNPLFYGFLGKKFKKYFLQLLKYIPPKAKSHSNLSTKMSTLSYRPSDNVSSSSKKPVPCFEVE
Method in brief: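 Rabbit aorta membranes in 50 mM Tris-HCl pH 7.4, 5 mM MgCl2, 0.2 mg/mL bacitracin; 0.2% BSA only in original version. Nonspecific binding with 1 μM unlabeled Sar1Ile8-AII. Filtration, gamma counting. Duplicate tubes, five concentrations; IC50 from nonlinear regression of displacement curves, sometimes averaged over separate assays.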

Rattus norvegicus [2] = assay: Peak inhibition of A II pressor response in conscious normotensive rats after intravenous administration of 3 mg/kg of drug (4 animals treated); assay type: functional
Method in brief: (§1)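 Male Sprague-Dawley rats (300–400 g) catheterized under methohexital, recovered overnight, conscious. Compound given iv (saline or NaHCO3/saline/water vehicle) or po, with food withheld for oral dosing. AII 0.1 μg/kg iv bolus given at -45, -30 and -15 min, then at 5–60 min and every 30 min afterwards. Peak percent inhibition of the AII ΔMAP response, averaged over at least two rats.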

Rattus norvegicus [3] = assay: Time from onset of action until significant (i.e., >= 30%) inhibition of pressor response no longer observed (3 mg/kg intravenous route); assay type: functional
Method in brief: (§2)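 Same conscious-rat AII challenge protocol: AII 0.1 μg/kg iv boluses repeated after iv or po dosing, ΔMAP recorded. Duration is the time from onset until inhibition falls below 30% and stays below 30% for two further AII challenges. Averaged over at least two rats.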

Rattus norvegicus [4] = assay: Time from onset of action until significant (i.e., >= 30%) inhibition of pressor response no longer observed (1 mg/kg intravenous route).; assay type: functional; method in brief: as §2
Rattus norvegicus [5] = assay: Peak inhibition of A II pressor response in conscious normotensive rats after intravenous administration of 1 mg/kg of drug (2 animals treated); assay type: functional; method in brief: as §1
Rattus norvegicus [6] = assay: Peak inhibition of A II pressor response in conscious normotensive rats after intravenous administration of 1 mg/Kg of drug (2 animals treated); assay type: functional; method in brief: as §1
Rattus norvegicus [7] = assay: Time from onset of action until significant (i.e., >= 30%) inhibition of pressor response no longer observed (1 mg/Kg intravenous route).; assay type: functional; method in brief: as §2
Rattus norvegicus [8] = assay: Time from onset of action until significant (i.e., >= 30%) inhibition of pressor response no longer observed (10 mg/kg intravenous route).; assay type: functional; method in brief: as §2
Rattus norvegicus [9] = assay: Peak inhibition of A II pressor response in conscious normotensive rats after intravenous administration of 10 mg/kg of drug (3 animals treated); assay type: functional; method in brief: as §1
Rattus norvegicus [10] = species on record: Rattus norvegicus; assay: In vitro antagonistic activity by displacement of [125I]-Sar1-Ile8-A II at the rat adrenal cortical […] AT1 receptor; assay type: functional
Rattus norvegicus [11] = assay: Peak inhibition of A II pressor response in conscious normotensive rats after peroral administration of 0.3 mg/kg of drug (2 animals treated); assay type: functional; settings: route oral; method in brief: as §1
Rattus norvegicus [12] = assay: Peak inhibition of A II pressor response in conscious normotensive rats after peroral administration of 3 mg/kg of drug (4 animals treated); assay type: functional; settings: route oral; method in brief: as §1
Rattus norvegicus [13] = assay: Time from onset of action until significant (i.e., >= 30%) inhibition of pressor response no longer observed (0.3 mg/kg intravenous route); assay type: functional; method in brief: as §2
Rattus norvegicus [14] = assay: Time from onset of action until significant (i.e., >= 30%) inhibition of pressor response no longer observed (0.3 mg/kg peroral route).; assay type: functional; method in brief: as §2
Rattus norvegicus [15] = assay: Time from onset of action until significant (i.e., >= 30%) inhibition of pressor response no longer observed (3 mg/kg peroral route); assay type: functional; method in brief: as §2
Rattus norvegicus [16] = assay: Peak inhibition of A II pressor response in conscious normotensive rats after intravenous administration of 0.3 mg/kg of drug (4 animals treated); assay type: functional; method in brief: as §1
Rattus norvegicus [17] = assay: Peak inhibition of A II pressor response in conscious normotensive rats after intravenous administration of 3 mg/kg of drug (2 animals treated); assay type: functional; method in brief: as §1
Rattus norvegicus [18] = assay: Peak inhibition of A II pressor response in conscious normotensive rats after peroral administration of 30 mg/kg of drug; assay type: functional; settings: route oral; method in brief: as §1
Rattus norvegicus [19] = assay: Time from onset of action until significant (i.e., >= 30%) inhibition of pressor response no longer observed (30 mg/kg peroral route).; assay type: functional; method in brief: as §2
Rattus norvegicus [20] = assay: Peak inhibition of A II pressor response in conscious normotensive rats after peroral administration of 3 mg/kg of drug (3 animals treated); assay type: functional; settings: route oral; method in brief: as §1
Rattus norvegicus [21] = assay: Time from onset of action until significant (i.e., >= 30%) inhibition of pressor response no longer observed (3 mg/kg intravenous route).; assay type: functional; method in brief: as §2
Rattus norvegicus [22] = assay: Peak inhibition of A II pressor response in conscious normotensive rats after peroral administration of 3 mg/kg of drug (results shown for 3 out of 4 animals); assay type: functional; settings: route oral; method in brief: as §1
Rattus norvegicus [23] = assay: Peak inhibition of A II pressor response in conscious normotensive rats after intravenous administration of 0.3 mg/kg of drug (2 animals treated); assay type: functional; method in brief: as §1
Rattus norvegicus [24] = assay: Time from onset of action until significant (i.e., >= 30%) inhibition of pressor response no longer observed (0.3 mg/kg peroral route); Not active; assay type: functional, organism-based; method in brief: as §2
Rattus norvegicus [25] = assay: Peak inhibition of A II pressor response in conscious normotensive rats after peroral administration of 1 mg/kg of drug (2 animals treated); assay type: functional; settings: route oral; method in brief: as §1
Rattus norvegicus [26] = assay: Time from onset of action until significant (i.e., >= 30%) inhibition of pressor response no longer observed (1 mg/kg peroral route); assay type: functional; method in brief: as §2
Rattus norvegicus [27] = assay: Peak inhibition of A II pressor response in conscious normotensive rats after peroral administration of 0.3 mg/kg of drug (2 animals treated); Not active; assay type: functional, organism-based; set-up: dose 0.3 mg/kg; method in brief: as §1
Rattus norvegicus [28] = assay: Time from onset of action until significant (i.e., >= 30%) inhibition of pressor response no longer observed (0.3 mg/kg peroral route)); Not active; assay type: functional, organism-based; method in brief: as §2
Rattus norvegicus [29] = assay: Time from onset of action until significant (i.e., >= 30%) inhibition of pressor response no longer observed (1 mg/kg intravenous route); assay type: functional; method in brief: as §2

CCCCc1nnc(SCc2ccc([N+](=O)[O-])cc2)n1Cc1ccc(-c2ccccc2-c2nn[nH]n2)cc1
pIC50 [1]: 8.18
inhibition in vivo at 3 mg/kg (Rattus norvegicus [2]): 65%
Duration (Rattus norvegicus [3]): 1.4 h

CCCCc1nnc(SCc2ccccc2-c2nn[nH]n2)n1Cc1ccc(-c2ccccc2-c2nn[nH]n2)cc1
pIC50 [1]: 8.85
Duration (Rattus norvegicus [4]): 0.6 h
inhibition in vivo at 1 mg/kg (Rattus norvegicus [5]): 62%

CCCCc1nnc([S+]([O-])Cc2ccc(Cl)cc2)n1Cc1ccc(-c2ccccc2-c2nn[nH]n2)cc1 (stereo not given)
pIC50 [1]: 7.96
Inhibition (Rattus norvegicus [6]): 42%
Duration (Rattus norvegicus [7]): 0.1 h

CCCCc1nnc(SCC(=O)OC)n1Cc1ccc(-c2ccccc2C(=O)O)cc1
pIC50 [1]: 6.27
Duration (Rattus norvegicus [8]): 0.9 h
inhibition in vivo at 10 mg/kg (Rattus norvegicus [9]): 93%

CCCCc1nc(Cl)c(CO)n1Cc1ccc(-c2ccccc2-c2nnn[nH]2)cc1 [LOSARTAN]
pIC50 (Rattus norvegicus [10]): 7.72
inhibition in vivo at 0.3 mg/kg (Rattus norvegicus [11]): 36%
inhibition in vivo at 3 mg/kg (Rattus norvegicus [12]): 94%
Duration (Rattus norvegicus [13]): 5.5 h
Duration (Rattus norvegicus [14]): >3.5 h
Duration (Rattus norvegicus [15]): >4.5 h
inhibition in vivo at 0.3 mg/kg (Rattus norvegicus [16]): 52%

CCCCc1nnc(SCc2ccccc2C)n1Cc1ccc(NC(=O)c2ccccc2C(=O)O)cc1
pIC50 [1]: 7.85
inhibition in vivo at 3 mg/kg (Rattus norvegicus [17]): 56%
Duration (Rattus norvegicus [3]): 0.5 h

CCCCc1nnc(SCc2ccccc2)n1Cc1ccc(NC(=O)c2ccccc2C(=O)O)cc1
pIC50 [1]: 7.82
inhibition in vivo at 30 mg/kg (Rattus norvegicus [18]): 33%
Duration (Rattus norvegicus [19]): 0.4 h

CCCCc1nnc(SCc2ccc(Cl)cc2)n1Cc1ccc(-c2ccccc2-c2nn[nH]n2)cc1
inhibition in vivo at 3 mg/kg (Rattus norvegicus [17]): 62%
inhibition in vivo at 3 mg/kg (Rattus norvegicus [20]): 50%
Duration (Rattus norvegicus [21]): 1 h
Duration (Rattus norvegicus [15]): 1.5 h

CCCCc1nnc(SCc2ccccc2C(=O)O)n1Cc1ccc(-c2ccccc2-c2nn[nH]n2)cc1
pIC50 [1]: 8.82
inhibition in vivo at 0.3 mg/kg (Rattus norvegicus [11]): 0%
inhibition in vivo at 3 mg/kg (Rattus norvegicus [22]): 54%
Duration (Rattus norvegicus [13]): 5.5 h
Duration (Rattus norvegicus [15]): >6 h
inhibition in vivo at 0.3 mg/kg (Rattus norvegicus [23]): 100%
Duration (Rattus norvegicus [24]): inactive

CCCCc1nnc(SCc2ccc(OC)cc2)n1Cc1ccc(NC(=O)c2ccccc2-c2nn[nH]n2)cc1
pIC50 [1]: 8.39
Duration (Rattus norvegicus [4]): 0.2 h
inhibition in vivo at 1 mg/kg (Rattus norvegicus [5]): 70%

CCCCc1nnc(SCc2ccc(C)cc2)n1Cc1ccc(NC(=O)c2ccccc2C(=O)O)cc1
pIC50 [1]: 8.12
inhibition in vivo at 3 mg/kg (Rattus norvegicus [17]): 50%
Duration (Rattus norvegicus [3]): 0.1 h

CCCCc1nc(Cl)c(C(=O)O)n1Cc1ccc(-c2ccccc2-c2nn[nH]n2)cc1 [CARBOXYLIC ACID METABOLITE]
inhibition in vivo at 0.3 mg/kg (Rattus norvegicus [11]): 63%
inhibition in vivo at 1 mg/kg (Rattus norvegicus [25]): 72%
Duration (Rattus norvegicus [13]): >29 h
Duration (Rattus norvegicus [14]): 2.8 h
Duration (Rattus norvegicus [26]): >7 h
inhibition in vivo at 0.3 mg/kg (Rattus norvegicus [23]): 100%

CCCCc1nnc(SCc2ccccc2C(=O)O)n1Cc1ccc(NC(=O)c2ccccc2C(=O)O)cc1
pIC50 [1]: 8.48
inhibition (Rattus norvegicus [27]): inactive
Duration (Rattus norvegicus [13]): 0.9 h
Duration (Rattus norvegicus [28]): inactive
Duration (Rattus norvegicus [29]): 1.4 h
inhibition in vivo at 0.3 mg/kg (Rattus norvegicus [16]): 74%
inhibition in vivo at 1 mg/kg (Rattus norvegicus [5]): 100%
